High-throughput results: PubChem, several laboratories
MC4R antagonist: antagonists of human melanocortin 4 receptor (MC4R) | inhibition, % at 6.5 µM | AID 540295 | MC4R-expressing cells, MTII-stimulated cAMP, LANCE TR-FRET | 360,000 compounds, 0.48% hits;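 active = inhibition above its plate's cutoff, the mean of tested wells on that plate plus 3 SD, cut at about 29% in these data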;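 also: 0% = Melanotan II alone and 100% = Melanotan II plus saturating MCL0020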
Target sequence (P32245 whole entry, looked up): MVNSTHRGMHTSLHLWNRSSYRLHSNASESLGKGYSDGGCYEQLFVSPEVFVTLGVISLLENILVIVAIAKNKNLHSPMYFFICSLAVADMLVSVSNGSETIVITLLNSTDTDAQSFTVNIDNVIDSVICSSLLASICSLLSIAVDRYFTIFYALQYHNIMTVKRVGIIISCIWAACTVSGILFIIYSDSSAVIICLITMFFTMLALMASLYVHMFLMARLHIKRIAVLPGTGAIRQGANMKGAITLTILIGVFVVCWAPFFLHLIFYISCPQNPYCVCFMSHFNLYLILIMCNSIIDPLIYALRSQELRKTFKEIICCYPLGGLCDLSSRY
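Assay system: human MC4R-expressing U2OS cells; reagent: Melanotan II stimulation of cells; dosing: 6.5 µM single dose; timing: compound 30 min, challenge 1 h, detection 1 h; signal: TR-FRET cAMP assay; replicates: one well per compound, no replicates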
NOD2-RIPK2 inh: NOD2-RIPK2 protein interaction inhibition. O43353. CHO BLA complementation NOD2-RIPK2, CCF4 ratio. inhibition, % at 4.98 µM. 360,000 compounds, 0.38% hits. AID 624267; in the data active = inhibition above about 21%;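 also: 0% = vehicle only and 100% = reference blocker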
beta cell repl: induces beta-cell replication in MIN6 cells | proliferation, % at 10 µM | 330,000 compounds, 0.29% hits | MIN6 cells proliferation, ATPlite luminescence, 48 h; cells starved in 0.2% serum; 100% = growth in 10% serum;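 active = compounds whose signal lies at least 3.5 SD above the mean of all wells on their plate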;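 also: 0% = DMSO-treated cells in low-serum medium and 100% = 10% serum control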
MC4R barr agon: activates human MC4R beta-arrestin recruitment; P32245; U2OS MC4R beta-arrestin complementation, luminescence; percent of melanotan II response, DMSO zero; activation, % at 8.9 µM; 360,000 compounds, 0.98% hits; AID 540308;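 active = activation above a per-plate cutoff, the mean activation of sample wells on that plate plus 3 SD, cut at about 8% in these data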
TLR4-MyD88 BLA: TLR4-MyD88 interaction inhibition in cells | HeLa CL3-4 TLR4/MyD88 BLA complementation, FRET ratio | inhibition, % at 8.4 µM | 200,000 compounds, 0.18% hits; in the data active = inhibition above about 25%;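 also: 0% = vehicle and 100% = reference inhibitor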
TLR9-MyD88 block: inhibitors of human TLR9-MyD88 binding; Q9NR96+Q99836; CHO BLA complementation TLR9-MyD88, CCF4 FRET ratio; inhibition, % at 4.98 µM; 340,000 compounds, 0.21% hits;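 active = inhibition above the mean over all tested compounds plus 3 SD, cut at about 21% in these data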;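 also: 0% = DMSO only wells and 100% = clavulanate BLA inhibitor control wells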
MC4R barr ag: human MC4R beta-arrestin agonism confirmation; U2OS MC4R beta-arrestin recruitment, luminescence; scaled DMSO 0%, Melanotan II 100%; 2,400 compounds, 31% hits; AID 602192; shares compounds with MC4R barr agon; activation, % at 8.9 µM;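 active = mean activation across replicates above the hit cutoff set in the earlier primary screen, cut at about 8% in these data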
MOR-DOR barr ag: OPRM1-OPRD1 heterodimer agonism counter-screen; U2OS PathHunter beta-arrestin, beta-gal luminescence; percent of deltorphin B response, DMSO zero; shares compounds with MC4R barr agon; 2,400 compounds, 5.8% hits; activation, % at 9.2 µM;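 active = mean activation across replicates exceeds the hit threshold derived in the earlier primary screen, cut at about 18% in these data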;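 also: 100% = deltorphin B at 0.9 µM final and 0% = DMSO alone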
Numbers without * were called inactive; . = not tested or not shown. Only some compounds are listed: those with a hit (about 2.1% of all), similar ones and a draw of the others.

SMILES	MC4R antagonist	NOD2-RIPK2 inh	beta cell repl	MC4R barr agon	TLR4-MyD88 BLA	TLR9-MyD88 block	MC4R barr ag	MOR-DOR barr ag
COCCn1c(=O)[nH]c2cc(C(=O)N3CCN(c4cccc(C)c4C)CC3)ccc2c1=O	27.8	-5.1	-2.4	0.5	.	4.6	.	.
Cc1ccc2nsnc2c1NC(=O)c1sc2ccccc2c1Cl	6.0	-3.3	0.0	12.9*	-4.4	-10.6	3.5	4.3
O=C(CCN1C(=O)c2ccccc2C1=O)Nc1ccc(-c2cn3ccsc3n2)cc1	9.2	-5.1	2.2	12.8*	-0.1	5.3	-1.0	4.3
Cc1cc(NC(=O)CCC(=O)N(CC(=O)NC2CCCC2)c2ccc(C(C)C)cc2)no1	7.5	-4.2	0.6	-0.6	.	-6.2	.	.
O=S(=O)(c1ccccc1)N1CCN(c2nc(-c3cccnc3)nc3ccccc23)CC1	10.7	-1.1	-2.2	3.3	.	0.0	.	.
O=c1[nH]c(CN2CCCCC2)ccc1O	-3.6	7.2	.	-1.9	.	3.7	.	.
O=C(CSc1ccccc1)Nc1nnc(C2CC2)s1	0.4	13.8	-1.1	-1.4	.	-0.2	.	.
COc1ccc(NC(=O)C2Cc3c(-c4ccc(NC(C)=O)cc4)ccnc3O2)cn1 (configuration not stated)	-8.2	9.3	.	-0.4	.	.	.	.
O=C(/C=C/c1ccc(Cl)cc1)Nc1ccccc1N1CCOCC1	2.3	0.2	0.0	9.7*	-9.0	1.7	3.4	2.4
COc1ccccc1NC(=O)COC(=O)c1ccc2c(c1)OCCO2	9.3	-1.6	5.4	18.7*	.	0.9	3.1	2.7
O=C1/C(=C/c2ccncc2)Oc2cc(OS(=O)(=O)c3ccccc3)ccc21	1.4	-14.2	-3.9	-2.1	.	5.9	.	.
COc1cc(-c2cc(NC=O)c3ncc(-c4ccccc4)n3c2)cc(OC)c1OC	-25.4	0.2	.	12.9*	.	.	25.2*	2.2
CSCCC(NS(=O)(=O)c1ccc(Cl)cc1)C(=O)OCC(=O)c1c(C)[nH]c2ccccc12 (configuration not stated)	-11.1	-12.9	0.0	11.5*	1.9	10.9	3.0	9.2
COc1ccc(C2c3ccc(O)cc3Oc3ncn4nc(-c5ccccn5)nc4c32)cc1 (configuration not stated)	2.9	-0.2	-0.2	48.7*	.	1.6	9.5*	10.2
Clc1ccc(-c2nnc(-c3cccc4ccccc34)o2)cc1	-0.3	-3.9	.	11.1*	.	0.4	3.2	2.1
CC1(C)C/C(=N\NC(=S)Nc2ccccc2F)c2cc(O)ccc2O1	26.2	-4.7	-3.0	-0.2	6.5	-10.4	.	.
CC(C)(C)c1ccc(S(=O)(=O)NCCOCC(F)(F)C(F)F)cc1	-4.1	7.5	-3.2	12.6*	-8.6	9.8	1.0	12.8
CCN(CC(=O)Nc1ccc2c(c1)OCCO2)C(=O)C(C)Oc1ccc(Cl)cc1 (configuration not stated)	16.2	5.3	1.8	-2.3	.	-7.1	.	.
Brc1cc2c(cc1-c1nc3ccccc3s1)OCO2	8.3	-8.3	0.5	14.9*	.	-1.4	0.8	4.0
CCOCCc1nnc(NC(=O)CS(=O)(=O)c2ccc(C)cc2)s1	0.9	-6.3	0.2	1.3	.	3.3	.	.
CC(=O)Nc1cc(-c2ccccc2)cn2c(-c3ccc(F)c(Cl)c3)cnc12	-3.4	3.8	.	22.0*	.	.	20.8*	4.0
COc1ccc(-c2sc3cc(OC)c(OC)cc3c2C#CC(C)(C)O)cc1	2.5	5.8	-5.0	-0.2	.	-9.2	.	.
N#C/C(=C(/O)COC(=O)CSc1ccc(Cl)cc1)c1nc2ccccc2[nH]1	2.9	-0.6	-4.0	9.7*	1.2	2.1	-4.0	3.9
